Reference: ChEMBL document CHEMBL4028836, “Optimization of M4 positive allosteric modulators (PAMs): The discovery of VU0476406, a non-human primate in vivo tool compound for translational pharmacology” (Bioorg Med Chem Lett, 2017)

Columns and labels:
[1] = Oral bioavailability in rat at 10 mg/kg; type: ADME, organism-based; conditions: in vivo
Outline: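 Rat oral bioavailability from a 10 mg/kg solution dose. Separately, the HCl salt was dosed as a suspension.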

[2] = Volume of distribution at steady state in dog at 3 mg/kg, iv or po; type: ADME, organism-based, Canis lupus familiaris; conditions: in vivo, read-out: Vdss
Outline: (§1)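 Dog IV and PO pharmacokinetics. Oral bioavailability from a 3 mg/kg suspension dose of the HCl salt.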

[3] = Oral bioavailability in dog at 3 mg/kg; type: ADME, organism-based, Canis lupus familiaris; conditions: in vivo; outline: as §1
[4] = Elimination half life in dog at 3 mg/kg, iv or po; type: ADME, organism-based, Canis lupus familiaris; conditions: in vivo, read-out: beta t1/2 (converted)
[5] = system: Cynomolgus monkey; assay: Elimination half life in cynomolgus monkey at 10 mg/kg, iv; type: ADME, organism-based, Macaca fascicularis; conditions: in vivo
[6] = Oral bioavailabilty in cynomolgus monkey at 10 mg/kg; type: ADME, organism-based, Macaca fascicularis; conditions: in vivo
Outline: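 Cynomolgus monkey oral bioavailability from a 10 mg/kg solution dose of the HCl salt.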

[7] = system: Cynomolgus monkey; assay: Volume of distribution at steady state in cynomolgus monkey at 10 mg/kg, iv; type: ADME, organism-based, Macaca fascicularis; conditions: in vivo
[8] = target: T1, Muscarinic acetylcholine receptor M4 (Homo sapiens) (UniProt P08173); assay: Positive allosteric modulation of human M4 receptor expressed in CHO cells coexpressing Gqi5 assessed as increase in acetylcholine-induced calcium mobilization relative to acetylcholine; type: functional, cell-based
T1 sequence (whole entry): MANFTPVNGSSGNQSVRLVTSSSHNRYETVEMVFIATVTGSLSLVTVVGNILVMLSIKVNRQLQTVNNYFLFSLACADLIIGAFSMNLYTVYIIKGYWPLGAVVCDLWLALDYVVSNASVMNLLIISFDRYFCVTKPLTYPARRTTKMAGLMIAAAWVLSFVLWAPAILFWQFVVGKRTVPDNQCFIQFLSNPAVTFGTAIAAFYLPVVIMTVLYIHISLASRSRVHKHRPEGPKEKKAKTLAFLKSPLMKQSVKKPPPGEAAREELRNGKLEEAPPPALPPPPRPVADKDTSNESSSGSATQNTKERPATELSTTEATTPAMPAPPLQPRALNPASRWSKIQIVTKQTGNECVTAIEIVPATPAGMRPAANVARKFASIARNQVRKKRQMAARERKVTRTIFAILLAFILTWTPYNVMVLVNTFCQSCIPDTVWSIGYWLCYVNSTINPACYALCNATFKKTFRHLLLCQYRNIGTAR
Outline: (§2)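 Calcium mobilization in CHO cells expressing hM4 with Gqi5. Compound added in presence of a fixed EC20 concentration of acetylcholine. Values are means of three independent experiments, each run in triplicate.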

[9] = target: T2, Muscarinic acetylcholine receptor M4 (Homo sapiens, UniProt P08173); assay: Positive allosteric modulation of human M4 receptor expressed in CHO cells coexpressing Gqi5 assessed as increase in acetylcholine-induced calcium mobilization; type: functional, cell-based; outline: as §2
T2 sequence (P08173 whole entry): T1 sequence (whole entry)

[10] = Brain to plasma permeability coefficient, Kp of the compound in cynomolgus monkey at 145 MBq, iv measured at 2 hrs post dose by PET analysis; type: ADME, organism-based, Macaca fascicularis
Outline: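 PET study in one cynomolgus monkey given a single IV dose of [18F]-labelled compound (145 MBq), with roughly 2 hr of data acquisition after dosing. Whole and regional brain distribution of total and calculated unbound compound was determined.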

[11] = Ratio of unbound brain to plasma concentration in cynomolgus monkey at 145 MBq, iv measured at 2 hrs post dose by PET analysis; type: ADME, organism-based, Macaca fascicularis; conditions: read-out: K(p,uu,brain)
Outline: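 Whole and regional brain distribution of total and calculated unbound drug in one cynomolgus monkey. PET after a single IV dose of [18F]-labelled compound (145 MBq), with about 2 h of data acquisition post-dose.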

[12] = Ratio of unbound CSF to plasma concentration in cynomolgus monkey at 145 MBq, iv measured at 2 hrs post dose by PET analysis; type: ADME, organism-based, Macaca fascicularis

Compound	%max [8]	EC50 ([9]; read-out: EC50)	EC50 ([9]; read-out: pEC50 (converted))	other results
Cc1nnc2sc(C(=O)NCc3ccc(-c4cccnc4F)cc3)c(N)c2c1C.Cl	–	–	–	bioavailability [1]: 54%; Vd [2]: 0.7 L/kg; bioavailability [3]: 47%; half-life [4]: 1 h; beta t1/2 [5]: 1.3 h; bioavailability [6]: 4.7%; Vdss [7]: 0.87 L/kg
Cc1nnc2sc(C(=O)NCc3ccc(-c4cnccn4)cc3)c(N)c2c1C	63%	159 nM	–	–
Cc1nnc2sc(C(=O)NCc3ccc(-c4cccnc4[18F])cc3)c(N)c2c1C	–	–	–	Kp [10]: 0.75; Kp uu at 2 h [11]: 1.1; Kp uu at 2 h [12]: 1
Cc1nnc2sc(C(=O)NCc3ccc(-c4ccnnc4)cc3)c(N)c2c1C	96%	56 nM	–	–
Cc1nnc2sc(C(=O)NCc3ccc(-c4ccccn4)cc3)c(N)c2c1C	75%	232 nM	214 nM	–
Cc1nnc2sc(C(=O)NCc3ccc(Br)cc3)c(N)c2c1C	82%	187 nM	182 nM	–
Cc1nnc2sc(C(=O)NCc3ccc(-c4ccccc4)cc3)c(N)c2c1C	49%	319 nM	295 nM	–
Cc1nnc2sc(C(=O)NCc3cccc(-c4ccccc4)c3)c(N)c2c1C	41%	1650 nM	–	–
Cc1nnc2sc(C(=O)NCc3ccccc3Br)c(N)c2c1C	31%	> 10000 nM	–	–
Cc1nnc2sc(C(=O)NCc3ccccc3-c3ccccc3)c(N)c2c1C	30%	> 10000 nM	–	–
